# Experimental data published in ChEMBL document CHEMBL5303300, “EUbOPEN Chemogenomics Library - Multiplex” (2023).
# Several values for one entry are separate records, joined by “and”; a condition that tells them apart may be missing. Equal values may be shown once.
# Test system: U2OS
# Test: Multiplex assay against U2OS
# Type: toxicity, cell-based
# Details: human, number of replicates 2
# Method in brief: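 Imaging took place on a CQ1 microscope at 37°C and 5% CO2 once compound had been added to live cells stained at seeding with Hoechst33342, BioTracker Green Microtubule Cytoskeleton Dye, MitoTracker Red and Annexin V Alexa Fluor 680. CellPathfinder machine-learning gating classed cells as Hoechst high-intensity objects or normal cells, classed normal cells as having healthy, pyknosed or fragmented nuclei, and classed pyknosed cells as mitotic or apoptotic. Tubulin, mitochondrial-mass and membrane-permeability phenotypes are per cents of the healthy-nucleus cells.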
# [1] = 12 h, 1 µM, compound concentration 1 uM
# [2] = 12 h, 10 µM, compound concentration 10 uM
# [3] = 24 h, 1 µM, compound concentration 1 uM
# [4] = 24 h, 10 µM, compound concentration 10 uM
# [5] = 48 h, 1 µM, compound concentration 1 uM
# [6] = 48 h, 10 µM, compound concentration 10 uM
structure (smiles),measurement,setting,value
Cc1c(C(=O)Nc2ccc(N3C[C@@H](C)O[C@@H](C)C3)nc2)cccc1-c1ccc(OC(F)(F)F)cc1 [SONIDEGIB],Population Apoptotic (%),[1],66% and 51%
same,Population Healthy Nuclei (%),[1],60% and 79%
same,Population Hoechst High Intensity Objects (%),[1],0%
same,Population Membrane Permeable-Phenotype (%),[1],4% and 1%
same,Population Mitochondria Different-Phenotype (%),[1],0%
same,Population Mitotic Cells (%),[1],33% and 48%
same,Population Normal (%),[1],100%
same,Population Pyknosed Nuclei (%),[1],7% and 13%
same,Population Tubulin-Different-Phenotype (%),[1],56% and 90%
same,Population Healthy Nuclei (%),[2],61% and 85%
same,Population Hoechst High Intensity Objects (%),[2],0%
same,Population Membrane Permeable-Phenotype (%),[2],0% and 1%
same,Population Mitochondria Different-Phenotype (%),[2],0%
same,Population Mitotic Cells (%),[2],100% and 54%
same,Population Normal (%),[2],100%
same,Population Pyknosed Nuclei (%),[2],11%
same,Population Tubulin-Different-Phenotype (%),[2],57% and 90%
same,Population Apoptotic (%),[3],50% and 66%
same,Population Healthy Nuclei (%),[3],68% and 85%
same,Population Hoechst High Intensity Objects (%),[3],0%
same,Population Membrane Permeable-Phenotype (%),[3],0% and 2%
same,Population Mitochondria Different-Phenotype (%),[3],0%
same,Population Mitotic Cells (%),[3],50% and 33%
same,Population Normal (%),[3],100% and 99%
same,Population Pyknosed Nuclei (%),[3],4% and 9%
same,Population Tubulin-Different-Phenotype (%),[3],64% and 88%
same,Population Apoptotic (%),[4],50% and 63%
same,Population Healthy Nuclei (%),[4],61% and 90%
same,Population Hoechst High Intensity Objects (%),[4],0%
same,Population Membrane Permeable-Phenotype (%),[4],4% and 1%
same,Population Mitochondria Different-Phenotype (%),[4],0%
same,Population Mitotic Cells (%),[4],50% and 36%
same,Population Normal (%),[4],100%
same,Population Pyknosed Nuclei (%),[4],10% and 7%
same,Population Tubulin-Different-Phenotype (%),[4],75% and 90%
same,Population Apoptotic (%),[5],33% and 54%
same,Population Healthy Nuclei (%),[5],60% and 89%
same,Population Hoechst High Intensity Objects (%),[5],0%
same,Population Membrane Permeable-Phenotype (%),[5],6% and 1%
same,Population Mitochondria Different-Phenotype (%),[5],0%
same,Population Mitotic Cells (%),[5],66% and 45%
same,Population Normal (%),[5],100%
same,Population Pyknosed Nuclei (%),[5],5% and 7%
same,Population Tubulin-Different-Phenotype (%),[5],70% and 89%
same,Population Apoptotic (%),[6],42% and 46%
same,Population Healthy Nuclei (%),[6],71% and 91%
same,Population Hoechst High Intensity Objects (%),[6],0%
same,Population Membrane Permeable-Phenotype (%),[6],0% and 1%
same,Population Mitochondria Different-Phenotype (%),[6],0%
same,Population Mitotic Cells (%),[6],57% and 53%
same,Population Normal (%),[6],100%
same,Population Pyknosed Nuclei (%),[6],8% and 6%
same,Population Tubulin-Different-Phenotype (%),[6],74% and 89%
Cc1ccc2c(c1CCC(=O)O)CC[C@@H](NS(=O)(=O)c1ccc(Cl)cc1)C2 [TERUTROBAN],Population Apoptotic (%),[1],44% and 33%
same,Population Healthy Nuclei (%),[1],83% and 55%
same,Population Hoechst High Intensity Objects (%),[1],0%
same,Population Membrane Permeable-Phenotype (%),[1],1% and 0%
same,Population Mitochondria Different-Phenotype (%),[1],1% and 0%
same,Population Mitotic Cells (%),[1],56% and 66%
same,Population Normal (%),[1],100%
same,Population Pyknosed Nuclei (%),[1],11% and 7%
same,Population Tubulin-Different-Phenotype (%),[1],92% and 47%
same,Population Apoptotic (%),[2],44% and 50%
same,Population Fragmented Nuclei (%),[2],8% and 2%
same,Population Healthy Nuclei (%),[2],76% and 86%
same,Population Hoechst High Intensity Objects (%),[2],0%
same,Population Membrane Permeable-Phenotype (%),[2],4% and 2%
same,Population Mitochondria Different-Phenotype (%),[2],2% and 0%
same,Population Mitotic Cells (%),[2],55% and 50%
same,Population Normal (%),[2],100%
same,Population Pyknosed Nuclei (%),[2],15% and 10%
same,Population Tubulin-Different-Phenotype (%),[2],73% and 87%
same,Population Apoptotic (%),[3],50% and 61%
same,Population Healthy Nuclei (%),[3],61% and 87%
same,Population Hoechst High Intensity Objects (%),[3],0%
same,Population Membrane Permeable-Phenotype (%),[3],0% and 1%
same,Population Mitochondria Different-Phenotype (%),[3],0%
same,Population Mitotic Cells (%),[3],50% and 38%
same,Population Normal (%),[3],100%
same,Population Pyknosed Nuclei (%),[3],5% and 8%
same,Population Tubulin-Different-Phenotype (%),[3],66% and 92%
same,Population Apoptotic (%),[4],66% and 62%
same,Population Fragmented Nuclei (%),[4],9% and 2%
same,Population Healthy Nuclei (%),[4],81% and 87%
same,Population Hoechst High Intensity Objects (%),[4],0%
same,Population Membrane Permeable-Phenotype (%),[4],5% and 0%
same,Population Mitochondria Different-Phenotype (%),[4],3% and 0%
same,Population Mitotic Cells (%),[4],33% and 37%
same,Population Normal (%),[4],100%
same,Population Pyknosed Nuclei (%),[4],8% and 10%
same,Population Tubulin-Different-Phenotype (%),[4],75% and 92%
same,Population Apoptotic (%),[5],37% and 58%
same,Population Healthy Nuclei (%),[5],66% and 91%
same,Population Hoechst High Intensity Objects (%),[5],0%
same,Population Membrane Permeable-Phenotype (%),[5],2%
same,Population Mitochondria Different-Phenotype (%),[5],0%
same,Population Mitotic Cells (%),[5],62% and 41%
same,Population Normal (%),[5],100%
same,Population Pyknosed Nuclei (%),[5],11% and 5%
same,Population Tubulin-Different-Phenotype (%),[5],73% and 94%
same,Population Apoptotic (%),[6],25% and 57%
same,Population Fragmented Nuclei (%),[6],3% and 1%
same,Population Healthy Nuclei (%),[6],85% and 91%
same,Population Hoechst High Intensity Objects (%),[6],0%
same,Population Membrane Permeable-Phenotype (%),[6],4% and 1%
same,Population Mitochondria Different-Phenotype (%),[6],4% and 0%
same,Population Mitotic Cells (%),[6],75% and 42%
same,Population Normal (%),[6],100%
same,Population Pyknosed Nuclei (%),[6],10% and 6%
same,Population Tubulin-Different-Phenotype (%),[6],72% and 93%
Cc1cc(C2CCCNC2)ccc1Nc1ncc(Br)c(NCc2cccc3c2C(C)(C)C(=O)N3)n1 (centres undefined),Population Apoptotic (%),[1],50% and 63%
same,Population Healthy Nuclei (%),[1],57% and 78%
same,Population Hoechst High Intensity Objects (%),[1],0%
same,Population Membrane Permeable-Phenotype (%),[1],31% and 29%
same,Population Mitochondria Different-Phenotype (%),[1],9% and 19%
same,Population Mitotic Cells (%),[1],50% and 36%
same,Population Normal (%),[1],100%
same,Population Pyknosed Nuclei (%),[1],10% and 11%
same,Population Tubulin-Different-Phenotype (%),[1],65% and 44%
same,Total Cell Count,[1],56 and 99
same,Population Apoptotic (%),[2],82% and 73%
same,Population Fragmented Nuclei (%),[2],28% and 14%
same,Population Healthy Nuclei (%),[2],42% and 69%
same,Population Hoechst High Intensity Objects (%),[2],0%
same,Population Membrane Permeable-Phenotype (%),[2],24% and 20%
same,Population Mitochondria Different-Phenotype (%),[2],56% and 54%
same,Population Mitotic Cells (%),[2],17% and 26%
same,Population Normal (%),[2],100%
same,Population Pyknosed Nuclei (%),[2],28% and 16%
same,Population Tubulin-Different-Phenotype (%),[2],88% and 83%
same,Population Apoptotic (%),[3],70% and 51%
same,Population Healthy Nuclei (%),[3],54% and 72%
same,Population Hoechst High Intensity Objects (%),[3],1% and 0%
same,Population Membrane Permeable-Phenotype (%),[3],17% and 15%
same,Population Mitochondria Different-Phenotype (%),[3],34% and 21%
same,Population Mitotic Cells (%),[3],30% and 48%
same,Population Normal (%),[3],98% and 100%
same,Population Pyknosed Nuclei (%),[3],18% and 21%
same,Population Tubulin-Different-Phenotype (%),[3],75% and 58%
same,Total Cell Count,[3],54 and 125
same,Population Apoptotic (%),[4],88% and 66%
same,Population Fragmented Nuclei (%),[4],27% and 10%
same,Population Hoechst High Intensity Objects (%),[4],0%
same,Population Membrane Permeable-Phenotype (%),[4],66% and 31%
same,Population Mitochondria Different-Phenotype (%),[4],66% and 61%
same,Population Mitotic Cells (%),[4],12% and 33%
same,Population Normal (%),[4],100% and 99%
same,Population Pyknosed Nuclei (%),[4],53% and 25%
same,Population Tubulin-Different-Phenotype (%),[4],88% and 82%
same,Population Apoptotic (%),[5],87% and 70%
same,Population Fragmented Nuclei (%),[5],8% and 20%
same,Population Healthy Nuclei (%),[5],74% and 64%
same,Population Hoechst High Intensity Objects (%),[5],0% and 1%
same,Population Membrane Permeable-Phenotype (%),[5],13% and 14%
same,Population Mitochondria Different-Phenotype (%),[5],16% and 21%
same,Population Mitotic Cells (%),[5],12% and 30%
same,Population Normal (%),[5],100% and 98%
same,Population Pyknosed Nuclei (%),[5],17% and 15%
same,Population Tubulin-Different-Phenotype (%),[5],63% and 46%
same,Total Cell Count,[5],175 and 65
same,Population Apoptotic (%),[6],91% and 87%
same,Population Fragmented Nuclei (%),[6],19% and 8%
same,Population Hoechst High Intensity Objects (%),[6],0% and 2%
same,Population Membrane Permeable-Phenotype (%),[6],100% and 43%
same,Population Mitochondria Different-Phenotype (%),[6],50% and 83%
same,Population Mitotic Cells (%),[6],8% and 12%
same,Population Normal (%),[6],100% and 97%
same,Population Pyknosed Nuclei (%),[6],76% and 43%
same,Population Tubulin-Different-Phenotype (%),[6],100% and 82%
